Measurements: ChEMBL document CHEMBL3861970, “Penipyridones A-F, Pyridone Alkaloids from Penicillium funiculosum” (J Nat Prod, 2016)
The source made the active and inactive calls. No cut-off for these calls is given here.

Columns and labels:
Format in all cases: functional, cell-based
[1] = Cytotoxicity against human K562 cells assessed as growth inhibition after 48 hrs by SRB assay; details: K562, 48 h
[2] = Cytotoxicity against human A549 cells assessed as growth inhibition after 48 hrs by SRB assay; details: A549, 48 h
[3] = Cytotoxicity against human HL60 cells assessed as growth inhibition after 48 hrs by SRB assay; details: HL-60, 48 h
[4] = Cytotoxicity against human HeLa cells assessed as growth inhibition after 48 hrs by SRB assay
HepG2 [5] = experiment: Lipid lowering activity in human HepG2 cells assessed as decrease in triglyceride level at 10 uM treated 12 hrs post oleic acid addition measured 6 hrs post dose
Method in brief: (§1)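 HepG2 cells (ATCC origin) grown in DMEM with 10% FBS and penicillin/streptomycin to 70–80% confluence. They were loaded with 100 μM oleic acid in DMEM for 12 h, then exposed for 6 h to 10 μM compound, lovastatin as positive control, or oleic acid alone. Read-outs were Oil-Red O staining (n = 8) or TC/TG determination (n = 3). Each experiment was repeated at least three times; means ± SEM.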

HepG2 [6] = experiment: Lipid lowering activity in human HepG2 cells assessed as decrease in oleic acid elicited lipid accumulation at 10 uM treated 12 hrs post oleic acid addition measured 6 hrs post dose by oil-red O staining method; method in brief: as §1
HepG2 [7] = experiment: Lipid lowering activity in human HepG2 cells assessed as decrease in total cholesterol level at 10 uM treated 12 hrs post oleic acid addition measured 6 hrs post dose; method in brief: as §1

| SMILES | IC50 [1] | IC50 [2] | IC50 [3] | IC50 [4] | Activity (HepG2 [5]) | Activity (HepG2 [6]) | Activity (HepG2 [7]) |
| --- | --- | --- | --- | --- | --- | --- | --- |
| CC(C)CC(=O)NC(=O)c1cn(CCO)c([C@@H](O)c2ccccc2)cc1=O | > 50 µM | > 50 µM | > 50 µM | > 50 µM |  |  |  |
| CC(=O)O[C@@H](c1ccccc1)c1cc(=O)c(C(N)=O)cn1CCO | > 50 µM | > 50 µM | > 50 µM | > 50 µM | Active | Active | Active |
| NC(=O)c1c[nH]c([C@@H](O)c2ccccc2)cc1=O | > 50 µM | > 50 µM | > 50 µM | > 50 µM | Active | Active | Active |
| CC(=O)O[C@@H](c1ccccc1)c1cc(=O)c(C(=O)NC(=O)CC(C)C)cn1CCO | > 50 µM | > 50 µM | > 50 µM | > 50 µM | Active | Active | Active |
| COC(=O)c1c[nH]c([C@@H](O)c2ccccc2)cc1=O | > 50 µM | > 50 µM | > 50 µM | > 50 µM | Active | Active | Active |
| CC(C)CC(=O)NC(=O)c1c[nH]c([C@@H](O)c2ccccc2)cc1=O | > 50 µM | > 50 µM | > 50 µM | > 50 µM |  |  |  |
| NC(=O)c1cn(CCO)c([C@@H](O)c2ccccc2)cc1=O | > 50 µM | > 50 µM | > 50 µM | > 50 µM |  |  |  |
